Reference: ChEMBL document CHEMBL4837209, “Synthesis and BK channel-opening activity of 2-amino-1,3-thiazole derivatives” (Bioorg Med Chem Lett, 2021)
The source made the active and inactive calls. The rule behind the calls is not given here.

Key:
[1] = biological target: Calcium-activated potassium channel subunit alpha-1 (Homo sapiens) (UniProt Q12791); assay: Opening of BK channel in human AD293 cells assessed as relative fluorescence unit at 5 uM by cell-based fluorescence assay relative to control
Summary of the method: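 FluxOR Tl⁺-flux assay in AD-293 cells expressing hyperactive mutant BK channels (G803D/N806K). Each fluorescence trace was normalized to its own basal level to give RFU. ΔRFU with compound at 5 μM was expressed versus the drug-free control. DMSO served as negative control and CTBIC at a fixed concentration as positive control. Values are means of at least three separate measurements.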

[2] = biological target: Calcium-activated potassium channel subunit alpha-1 (Rattus norvegicus) (UniProt Q62976); assay: […] of rat BK calcium channel expressed in Xenopus laevis oocytes assessed as increase in inward current tail at 10 uM at -80 to 200 mV by patch clamp assay; type: cell-based; settings: Oocyte
Summary of the method: (§1)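 Rat BK α-subunit (Slo1) expressed in Xenopus laevis oocytes. Currents were recorded by gigaohm-seal patch clamp in the outside-out configuration. Macroscopic currents were evoked by voltage pulses from -80 to 200 mV, with and without compound. Student t-test was used.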

[3] = biological target: Calcium-activated potassium channel subunit alpha-1 (Rattus norvegicus) (UniProt Q62976); assay: […] of rat BK calcium channel expressed in Xenopus laevis oocytes assessed as V1/2 at 10 uM at -80 to 200 mV by patch clamp assay; type: cell-based; settings: Oocyte; summary of the method: as §1
[4] = biological target: Calcium-activated potassium channel subunit alpha-1 (Rattus norvegicus) (UniProt Q62976); assay: […] of rat BK calcium channel expressed in Xenopus laevis oocytes assessed as G-V shift toward more negative voltage at 10 uM at -80 to 200 mV by patch clamp assay; type: cell-based; settings: Oocyte; summary of the method: as §1
[5] = biological target: Calcium-activated potassium channel subunit alpha-1 (Rattus norvegicus) (UniProt Q62976); assay: […] of rat BK calcium channel expressed in Xenopus laevis oocytes assessed as maximum conductance at 10 uM at -80 to 200 mV by patch clamp assay relative to control; type: cell-based; settings: Oocyte; summary of the method: as §1
[6] = biological target: Calcium-activated potassium channel subunit alpha-1 (Rattus norvegicus) (UniProt Q62976); assay: […] of rat BK calcium channel expressed in Xenopus laevis oocytes assessed as increase in outward current tail at 10 uM at -80 to 200 mV by patch clamp assay; type: cell-based; settings: Oocyte; summary of the method: as §1
[7] = biological target: Calcium-activated potassium channel subunit alpha-1 (Homo sapiens) (UniProt Q12791); assay: Opening of BK channel in human AD293 cells assessed as relative fluorescence unit by cell-based fluorescence assay; settings: dose 1-30 µM
[8] = biological target: Calcium-activated potassium channel subunit alpha-1 (Homo sapiens) (UniProt Q12791); assay: […] of BK calcium channel in human AD293 cells assessed as relative fluorescence unit at 1 to 30 uM in presence of 1 uM paxilline by cell-based fluorescence assay; settings: dose 1-30 µM
Summary of the method: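 FluxOR Tl⁺-flux fluorescence in AD-293 cells expressing G803D/N806K mutant BK channels. Compounds were tested at 1–30 μM, alone and co-applied with 1 μM paxilline to confirm the BK dependence of the signal. Signals were normalized to the basal level of each trace. Student t-test was used.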

Chain of Calcium-activated potassium channel subunit alpha-1 (Homo sapiens) (Q12791 whole entry): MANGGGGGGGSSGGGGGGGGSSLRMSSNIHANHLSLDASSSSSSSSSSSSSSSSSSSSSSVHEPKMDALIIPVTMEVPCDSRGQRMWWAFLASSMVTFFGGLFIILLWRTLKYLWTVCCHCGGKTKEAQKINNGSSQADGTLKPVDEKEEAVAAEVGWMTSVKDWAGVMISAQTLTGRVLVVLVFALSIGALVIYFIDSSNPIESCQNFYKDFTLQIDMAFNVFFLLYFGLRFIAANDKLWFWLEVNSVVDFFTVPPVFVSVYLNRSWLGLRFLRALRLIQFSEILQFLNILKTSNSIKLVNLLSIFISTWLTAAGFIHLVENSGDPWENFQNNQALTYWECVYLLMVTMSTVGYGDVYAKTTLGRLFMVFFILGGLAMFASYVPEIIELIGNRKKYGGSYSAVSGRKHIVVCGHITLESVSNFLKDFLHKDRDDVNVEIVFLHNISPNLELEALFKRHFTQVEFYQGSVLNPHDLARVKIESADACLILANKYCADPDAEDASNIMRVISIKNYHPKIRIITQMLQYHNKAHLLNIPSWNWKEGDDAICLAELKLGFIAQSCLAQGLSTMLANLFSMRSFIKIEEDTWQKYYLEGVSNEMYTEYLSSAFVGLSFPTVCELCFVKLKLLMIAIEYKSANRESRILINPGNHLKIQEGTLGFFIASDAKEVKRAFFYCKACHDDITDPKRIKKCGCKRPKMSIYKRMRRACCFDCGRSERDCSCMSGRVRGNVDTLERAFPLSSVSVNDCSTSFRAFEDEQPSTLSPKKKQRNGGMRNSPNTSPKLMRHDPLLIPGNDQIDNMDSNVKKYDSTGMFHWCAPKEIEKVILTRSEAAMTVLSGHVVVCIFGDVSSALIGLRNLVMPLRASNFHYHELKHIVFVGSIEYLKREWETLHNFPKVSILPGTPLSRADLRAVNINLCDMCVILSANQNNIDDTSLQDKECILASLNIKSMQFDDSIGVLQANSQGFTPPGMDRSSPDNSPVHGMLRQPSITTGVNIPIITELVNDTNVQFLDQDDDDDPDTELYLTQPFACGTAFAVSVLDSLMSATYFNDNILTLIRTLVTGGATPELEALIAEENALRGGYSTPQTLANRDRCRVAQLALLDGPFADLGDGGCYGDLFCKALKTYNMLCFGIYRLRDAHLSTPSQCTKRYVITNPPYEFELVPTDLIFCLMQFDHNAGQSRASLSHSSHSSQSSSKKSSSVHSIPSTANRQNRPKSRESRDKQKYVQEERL
Chain of Calcium-activated potassium channel subunit alpha-1 (Rattus norvegicus) (Q62976 whole entry): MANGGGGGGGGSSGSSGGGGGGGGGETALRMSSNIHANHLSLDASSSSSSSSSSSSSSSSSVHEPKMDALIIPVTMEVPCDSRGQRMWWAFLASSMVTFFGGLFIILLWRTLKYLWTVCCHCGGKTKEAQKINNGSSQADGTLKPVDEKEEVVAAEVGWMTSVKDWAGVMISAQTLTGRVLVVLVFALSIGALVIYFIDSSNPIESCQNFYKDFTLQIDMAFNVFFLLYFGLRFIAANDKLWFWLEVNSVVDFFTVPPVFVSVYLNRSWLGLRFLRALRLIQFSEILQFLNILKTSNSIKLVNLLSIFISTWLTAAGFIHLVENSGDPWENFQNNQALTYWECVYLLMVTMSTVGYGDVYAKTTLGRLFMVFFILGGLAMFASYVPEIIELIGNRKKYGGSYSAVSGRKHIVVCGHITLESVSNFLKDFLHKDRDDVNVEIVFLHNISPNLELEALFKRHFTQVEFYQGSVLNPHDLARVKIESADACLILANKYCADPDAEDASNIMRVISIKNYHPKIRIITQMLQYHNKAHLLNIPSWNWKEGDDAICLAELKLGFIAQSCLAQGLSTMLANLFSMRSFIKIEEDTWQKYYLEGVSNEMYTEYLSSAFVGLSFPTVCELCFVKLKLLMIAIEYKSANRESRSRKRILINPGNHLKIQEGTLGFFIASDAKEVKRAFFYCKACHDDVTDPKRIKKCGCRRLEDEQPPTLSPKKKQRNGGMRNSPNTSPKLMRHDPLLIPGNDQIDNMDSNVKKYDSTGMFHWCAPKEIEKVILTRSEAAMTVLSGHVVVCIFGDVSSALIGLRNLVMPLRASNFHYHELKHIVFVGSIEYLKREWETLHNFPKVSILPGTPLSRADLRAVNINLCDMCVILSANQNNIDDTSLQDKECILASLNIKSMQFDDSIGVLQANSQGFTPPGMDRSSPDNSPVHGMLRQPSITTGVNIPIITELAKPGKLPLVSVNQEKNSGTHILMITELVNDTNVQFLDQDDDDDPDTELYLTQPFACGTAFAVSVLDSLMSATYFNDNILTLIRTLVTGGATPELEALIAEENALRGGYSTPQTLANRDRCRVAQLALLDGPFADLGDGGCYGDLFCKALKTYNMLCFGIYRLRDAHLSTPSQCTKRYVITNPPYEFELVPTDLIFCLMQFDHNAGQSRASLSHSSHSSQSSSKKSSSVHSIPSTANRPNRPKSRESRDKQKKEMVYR

Row | Compound | RFU [1] | other results
1 | COc1ccccc1Cc1cnc(N)s1 | 0.94 | 
2 | CC(=O)Nc1ncc(Cc2ccc(Br)cc2)s1 | 1.14 | 
3 | Nc1ncc(C(=O)c2ccc(Br)cc2)s1 | 0.94 | 
4 | Nc1ncc(Cc2ccccc2Cl)s1 | 1.13 | 
5 | Nc1ncc(C(=O)c2ccc(C(F)(F)F)cc2)s1 | 1.08 | 
6 | N#Cc1ccc(Cc2cnc(N)s2)cc1 | 1.21 | 
7 | Cc1ccccc1Cc1cnc(N)s1 | 1.37 | 
8 | O=C(O)c1ccc(Cl)c2c1[nH]c1c3ccc(C(F)(F)F)cc3oc12 | 3.3 | 
9 | N#Cc1ccccc1Cc1cnc(N)s1 | 1.06 | 
10 | Nc1ncc(Cc2ccc([N+](=O)[O-])cc2)s1 | 0.94 | 
11 | COc1ccc(Cc2cnc(N)s2)cc1 | 1.02 | 
12 | O=C(CCl)Nc1ncc(Cc2ccc(Br)cc2)s1 | 0.94 | 
13 | Nc1ncc(Cc2ccncc2)s1 | 1.11 | 
14 | Nc1ncc(Cc2ccccc2Br)s1 | 2.67 | Activity [2]: Active; V1/2 [3]: 23.4 mV; Activity [4]: Active; fold change (FC) [5]: 1.4; Activity [6]: Active; inhibition [7]: Dose-Dependent Effect; inhibition [8]: Active

Continued, in another order:

Row | RFU [1] | Compound | other results
15 | 1.59 | Nc1ncc(Cc2ccc(Cl)cc2)s1 | 
16 | 1.51 | Nc1ncc(Cc2cccc(Cl)c2)s1 | 
17 | 2.1 | Nc1ncc(Cc2ccc(C(F)(F)F)cc2)s1 | Activity [2]: Active; V1/2 [3]: 24.5 mV; Activity [4]: Active; fold change (FC) [5]: 1.3; Activity [6]: Active; inhibition [7]: Dose-Dependent Effect; inhibition [8]: Active
18 | 1.02 | COc1cccc(Cc2cnc(N)s2)c1 | 
19 | 1.37 | Nc1ncc(Cc2cccc(Br)c2)s1 | 
20 | 1.22 | Nc1ncc(Cc2cccc(C(F)(F)F)c2)s1 | 
21 | 1.11 | Cc1ccc(Cc2cnc(N)s2)cc1 | 
22 | 1.27 | Cc1cccc(Cc2cnc(N)s2)c1 | 
23 | 1.07 | Nc1ncc(Cc2ccccc2C(F)(F)F)s1 | 
24 | 0.97 | COc1cc(Cc2cnc(N)s2)cc(C(F)(F)F)c1 | 
25 | 1.08 | Nc1ncc(Cc2cccnc2)s1 | 
26 | 1 | N#Cc1cccc(Cc2cnc(N)s2)c1 | 
27 | 1.85 | Nc1ncc(Cc2ccc(Br)cc2)s1 | 
